{"source": "ChEMBL document CHEMBL4219238", "about": "“Design, synthesis, molecular modelling and in vitro cytotoxicity analysis of novel carbamate derivatives as inhibitors of Monoacylglycerol lipase” (Bioorg Med Chem, 2018)", "key": {"HEK-293T [1]": {"test_system": "HEK-293T", "assay": "Induction of apoptosis in HEK293T cells assessed as necrotic cells at 10 uM after 48 hrs by Annexin V-FITC/propidium iodide staining based flow cytometry (reference value: 8.09%)", "type": "cell-based", "settings": "human", "method_in_brief": "(§1)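 HEK293T (DMEM with 10% FBS) or MCF7 (DMEM/Ham's F-12 1:1, 10% FBS) cells treated 48 h with 10 μM compound or DMSO. Staining with Alexa Fluor 488 annexin V plus 5 μg/ml PI in HEPES/NaCl/CaCl2 binding buffer; 10,000 cells per sample read by flow cytometry; n = 3, mean ± S.E.M.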"}, "MCF7 [2]": {"test_system": "MCF7", "assay": "Induction of apoptosis in human MCF7 cells at 10 uM after 48 hrs in presence of MAGL inhibitor JZL184 by Annexin V-FITC/propidium iodide staining based flow cytometry", "type": "functional, cell-based"}, "[3]": {"biological_target": "T1, Monoglyceride lipase (Homo sapiens) (UniProt Q99685)", "T1 sequence (whole entry)": "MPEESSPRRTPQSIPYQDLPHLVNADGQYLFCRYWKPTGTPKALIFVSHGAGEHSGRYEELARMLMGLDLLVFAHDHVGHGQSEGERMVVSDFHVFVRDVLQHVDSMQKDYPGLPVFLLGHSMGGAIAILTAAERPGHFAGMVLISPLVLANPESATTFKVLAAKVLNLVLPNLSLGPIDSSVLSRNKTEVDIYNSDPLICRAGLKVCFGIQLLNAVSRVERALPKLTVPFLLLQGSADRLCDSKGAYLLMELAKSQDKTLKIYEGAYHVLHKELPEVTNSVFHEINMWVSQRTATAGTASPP", "assay": "Inhibition of MAGL in human MCF7 cells at 10 uM using 7-HRA as substrate preincubated for 6 hrs followed by substrate addition by fluorescence assay", "type": "cell-based", "method_in_brief": "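MCF7 cells cultured 6 h with 10 μM compound or DMSO, then lysed; MAGL activity measured on total cell lysate using the 7-HRA fluorogenic assay.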"}, "MCF7 [4]": {"test_system": "MCF7", "assay": "Induction of apoptosis in human MCF7 cells assessed as necrotic cells at 10 uM after 48 hrs by Annexin V-FITC/propidium iodide staining based flow cytometry (reference value: 5.42%)", "type": "functional", "method_in_brief": "as §1"}, "HEK-293T [5]": {"test_system": "HEK-293T", "assay": "Induction of apoptosis in HEK293T cells assessed as late apoptotic cells at 10 uM after 48 hrs by Annexin V-FITC/propidium iodide staining based flow cytometry (reference value: 2.07%)", "type": "cell-based", "settings": "human", "method_in_brief": "as §1"}, "[6]": {"biological_target": "T2, Fatty-acid amide hydrolase 1 (Homo sapiens) (UniProt O00519)", "T2 sequence (whole entry)": "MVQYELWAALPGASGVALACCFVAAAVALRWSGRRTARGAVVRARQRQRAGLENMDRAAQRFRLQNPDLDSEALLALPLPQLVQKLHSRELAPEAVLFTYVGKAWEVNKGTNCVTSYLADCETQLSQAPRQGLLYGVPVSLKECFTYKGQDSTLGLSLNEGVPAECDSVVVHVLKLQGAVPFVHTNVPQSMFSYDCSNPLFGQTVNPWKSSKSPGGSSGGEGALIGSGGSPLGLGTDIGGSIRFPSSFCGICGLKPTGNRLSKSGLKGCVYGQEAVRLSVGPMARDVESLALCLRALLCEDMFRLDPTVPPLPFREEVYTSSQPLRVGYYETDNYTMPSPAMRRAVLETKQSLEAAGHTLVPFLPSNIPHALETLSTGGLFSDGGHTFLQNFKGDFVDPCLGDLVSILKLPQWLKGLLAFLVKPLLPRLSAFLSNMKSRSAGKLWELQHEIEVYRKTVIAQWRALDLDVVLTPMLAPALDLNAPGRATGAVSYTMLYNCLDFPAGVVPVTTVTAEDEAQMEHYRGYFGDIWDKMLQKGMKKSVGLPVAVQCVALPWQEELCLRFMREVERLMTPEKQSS", "assay": "Inhibition of human FAAH at 10 uM using AAMCA as substrate preincubated for 1 hr followed by substrate addition measured after 30 mins by fluorescence assay relative to control", "method_in_brief": "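Recombinant human FAAH (C-terminal His-tagged, Sf21), 1 U/well, in 50 mM Tris-HCl, 1 mM EDTA, pH 9, preincubated 1 h at room temperature with 10 μM compound (final). AAMCA added to 20 μM final; fluorescence (ex 360/em 460 nm) read every 3 min for 30 min. Rate by linear regression, no-enzyme background subtracted, normalised to no-inhibitor control.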"}, "B16-F10 [7]": {"test_system": "B16-F10", "assay": "Antiproliferative activity against mouse B16F10 cells at 35 to 75 nM after 48 hrs by Cyto Tracker red dye based flow cytometry", "type": "functional, cell-based", "method_in_brief": "(§2)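 B16-F10 cells (Iscove's medium, 10% heat-inactivated FBS, 37 °C, 5% CO2) exposed to compound or DMSO for 48 h, stained with CytoTrack Red 628/643 and analysed by flow cytometry. Proliferation index (average number of cells that an initial cell became) expressed as fold change over DMSO control; n = 3; one-way ANOVA with Tukey post-test.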"}, "Monoglyceride lipase": {"biological_target": "T3, Monoglyceride lipase (Homo sapiens, UniProt Q99685)", "T3 sequence (Q99685 whole entry)": "T1 sequence (whole entry)", "assay": "Inhibition of recombinant human MAGL using 7-HRA as substrate preincubated for 60 mins followed by substrate addition by fluorescence assay", "settings": "read-out: IC50"}, "B16-F10 [8]": {"test_system": "B16-F10", "assay": "Effect on ABHD6 mRNA expression in mouse B16F10 cells by RT-PCR method", "type": "functional"}, "B16-F10 [9]": {"test_system": "B16-F10", "assay": "Induction of apoptosis in mouse B16F10 cells assessed as late apoptotic cells at 75 nM after 48 hrs by Annexin V-FITC/propidium iodide staining based flow cytometry (reference value: 13.54%)", "type": "functional"}, "B16-F10 [10]": {"test_system": "B16-F10", "assay": "Effect on ABHD12 mRNA expression in mouse B16F10 cells by RT-PCR method", "type": "functional"}, "B16-F10 [11]": {"test_system": "B16-F10", "assay": "Induction of apoptosis in mouse B16F10 cells assessed as late apoptotic cells at 10 uM after 48 hrs by Annexin V-FITC/propidium iodide staining based flow cytometry (reference value: 7.39%)", "type": "functional"}, "MCF7 [12]": {"test_system": "MCF7", "assay": "Induction of apoptosis in human MCF7 cells assessed as live cells at 10 uM after 48 hrs by Annexin V-FITC/propidium iodide staining based flow cytometry (reference value: 82.58%)", "type": "functional", "method_in_brief": "as §1"}, "B16-F10 [13]": {"test_system": "B16-F10", "assay": "Antiproliferative activity against mouse B16F10 cells at 10 uM after 48 hrs by Cyto Tracker red dye based flow cytometry", "type": "functional, cell-based", "method_in_brief": "as §2"}, "B16-F10 [14]": {"test_system": "B16-F10", "assay": "Induction of apoptosis in mouse B16F10 cells assessed as late apoptotic cells at 35 nM after 48 hrs by Annexin V-FITC/propidium iodide staining based flow cytometry (reference value: 13.54%)", "type": "functional"}, "MCF7 [15]": {"test_system": "MCF7", "assay": "Induction of apoptosis in human MCF7 cells assessed as early apoptotic cells at 10 uM after 48 hrs by Annexin V-FITC/propidium iodide staining based flow cytometry (reference value: 3.16%)", "type": "functional", "method_in_brief": "as §1"}, "B16-F10 [16]": {"test_system": "B16-F10", "assay": "Induction of apoptosis in mouse B16F10 cells assessed as live cells at 75 nM after 48 hrs by Annexin V-FITC/propidium iodide staining based flow cytometry (reference value: 79.55%)", "type": "functional"}, "MCF7 [17]": {"test_system": "MCF7", "assay": "Induction of apoptosis in human MCF7 cells at 10 uM after 48 hrs by Annexin V-FITC/propidium iodide staining based flow cytometry", "type": "functional, cell-based", "method_in_brief": "as §1"}, "B16-F10 [18]": {"test_system": "B16-F10", "assay": "Induction of apoptosis in mouse B16F10 cells assessed as necrotic cells at 35 nM after 48 hrs by Annexin V-FITC/propidium iodide staining based flow cytometry (reference value: 5.48%)", "type": "functional"}, "B16-F10 [19]": {"test_system": "B16-F10", "assay": "Induction of apoptosis in mouse B16F10 cells assessed as early apoptotic cells at 75 nM after 48 hrs by Annexin V-FITC/propidium iodide staining based flow cytometry (reference value: 1.43%)", "type": "functional"}}, "note": "Activity calls are given as the source filed them. The rule behind the calls is not given here."}
{"smiles": "O=C(Nc1cccc(-c2ccc(C(F)(F)F)cc2)c1)OCc1ccco1", "values": [{"measurement": "Activity", "setting": "HEK-293T [1]", "result": 8.4, "unit": "%"}, {"measurement": "Activity", "setting": "MCF7 [2]", "result": "Active"}, {"measurement": "inhibition", "setting": "[3]", "result": "Active"}, {"measurement": "Activity", "setting": "MCF7 [4]", "result": 5.33, "unit": "%"}, {"measurement": "Activity", "setting": "HEK-293T [5]", "result": 2.1, "unit": "%"}, {"measurement": "inhibition", "setting": "[6]", "result": 10, "unit": "%"}, {"measurement": "Activity", "setting": "B16-F10 [7]", "result": "Active"}, {"measurement": "IC50", "setting": "Monoglyceride lipase", "result": 6.7, "unit": "µM"}, {"measurement": "deltaCT", "setting": "B16-F10 [8]", "result": 10.73}, {"measurement": "Activity", "setting": "B16-F10 [9]", "result": 30.39, "unit": "%"}, {"measurement": "deltaCT", "setting": "B16-F10 [10]", "result": 16.84}, {"measurement": "Activity", "setting": "B16-F10 [11]", "result": 64.08, "unit": "%"}, {"measurement": "Activity", "setting": "MCF7 [12]", "result": 60.27, "unit": "%"}, {"measurement": "Activity", "setting": "B16-F10 [13]", "result": "Active"}, {"measurement": "Activity", "setting": "B16-F10 [14]", "result": 29.37, "unit": "%"}, {"measurement": "Activity", "setting": "MCF7 [15]", "result": 8.77, "unit": "%"}, {"measurement": "Activity", "setting": "B16-F10 [16]", "result": 62.84, "unit": "%"}, {"measurement": "Activity", "setting": "MCF7 [17]", "result": "Active"}, {"measurement": "Activity", "setting": "B16-F10 [18]", "result": 2.62, "unit": "%"}, {"measurement": "Activity", "setting": "B16-F10 [19]", "result": 2.44, "unit": "%"}]}
